Experiment [1] deals with HepG-2 (hepatocellular carcinoma). Nature of the experiment: Antiproliferative SRB assay, HepG2. Type of experiment: cell-based, human. Particulars: for IC50: Homo sapiens, HepG2, 72 h, read-out: pIC50 HepG2 (converted); for Selectivity index (SI) HepG2: IC50 BALB/3T3 / IC50 HepG2.
Experiment [2] concerns A498 (kidney carcinoma). Description: Antiproliferative SRB assay, A-498. Particulars: for IC50: Homo sapiens, A498, 72 h, read-out: pIC50 A-498 (converted); for Selectivity index (SI) A498: IC50 BALB/3T3 / IC50 A498. Type of experiment: cell-based, human. In general terms: The SRB assay estimates cell density from bound dye.
The subject of experiment [3] is MDA-MB-231 (breast adenocarcinoma). Nature of the experiment: Antiproliferative SRB assay, MDA-MB-231. Type of experiment: cell-based, human. The conditions noted are these: for IC50: Homo sapiens, MDA-MB-231, 72 h, read-out: pIC50 MDA-MB-231 (converted); for Selectivity index (SI) MDA-MB-231: IC50 BALB/3T3 / IC50 MDA-MB-231.
Experiment [4] concerns the target VEGFR-2 (Homo sapiens, UniProt P35968). Description: In vitro VEGFR-2 kinase inhibitory assay. The class given is biochemical.
In experiment [5] the target is T1, xanthine oxidase (XO) (Homo sapiens, UniProt P47989). Nature of the experiment: Xanthine oxidase inhibition assay. Type of experiment: biochemical.
Experiment [6] concerns the target CDK6/Cyclin D3 (Homo sapiens, UniProt Q00534). Description: In vitro CDK6 inhibitory assay. Type of experiment: biochemical.
In experiment [7] the test system is MV4-11 cell line. Description: Antiproliferative MTT assay, MV4-11. The class given is cell-based. The conditions noted are these: Homo sapiens, MV4-11, read-out: Anti-proliferative IC50 MV4-11. A digest of the protocol: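 MV4-11 cells grown in RPMI 1640 with stable glutamine, 10% FBS, 1.0 mM sodium pyruvate and penicillin/streptomycin at 37 °C, 5% CO2. Seeded at 2000 cells/well, then treated after 24 h with test compound (DMSO stock of 10 mg mL−1 diluted in medium; 0.1–100 μg mL−1) for 72 h. MTT added for 4 h, formazan dissolved in DMF, A570 read. IC50 calculated.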
(In general: Formazan colour is commonly taken as a measure of viable cells.)

Experiment [8] relates to MV4-11 cell line. Description: Cell cycle analysis. The class given is cell-based. Particulars: for Cell percentage SubG1: control 7.12 ± 0.569; for Cell percentage G2/M: control 20.98 ± 0.614; for Cell percentage S: control 24.54 ± 2.475; for Cell percentage G0/G1: control 45.40 ± 3.051.
Experiment [9] has as its system MV4-11 cell line. Particulars: MV4-11 cancer cell line; cited from earlier work.
Experiment [10] addresses T1, xanthine oxidase (XO). Description: Kinetics of xanthine oxidase inhibition. Type of experiment: biochemical. Particulars: for V max: XO alone 2.25 / 2.21; for K m: XO alone Km 40.

Molecules are shown by their SMILES. Values joined by “and” are separate entries in the source; they are usually repeats but may differ in a detail not shown here. Identical values can stand only once.

T1 sequence (P47989 whole entry, species assumed): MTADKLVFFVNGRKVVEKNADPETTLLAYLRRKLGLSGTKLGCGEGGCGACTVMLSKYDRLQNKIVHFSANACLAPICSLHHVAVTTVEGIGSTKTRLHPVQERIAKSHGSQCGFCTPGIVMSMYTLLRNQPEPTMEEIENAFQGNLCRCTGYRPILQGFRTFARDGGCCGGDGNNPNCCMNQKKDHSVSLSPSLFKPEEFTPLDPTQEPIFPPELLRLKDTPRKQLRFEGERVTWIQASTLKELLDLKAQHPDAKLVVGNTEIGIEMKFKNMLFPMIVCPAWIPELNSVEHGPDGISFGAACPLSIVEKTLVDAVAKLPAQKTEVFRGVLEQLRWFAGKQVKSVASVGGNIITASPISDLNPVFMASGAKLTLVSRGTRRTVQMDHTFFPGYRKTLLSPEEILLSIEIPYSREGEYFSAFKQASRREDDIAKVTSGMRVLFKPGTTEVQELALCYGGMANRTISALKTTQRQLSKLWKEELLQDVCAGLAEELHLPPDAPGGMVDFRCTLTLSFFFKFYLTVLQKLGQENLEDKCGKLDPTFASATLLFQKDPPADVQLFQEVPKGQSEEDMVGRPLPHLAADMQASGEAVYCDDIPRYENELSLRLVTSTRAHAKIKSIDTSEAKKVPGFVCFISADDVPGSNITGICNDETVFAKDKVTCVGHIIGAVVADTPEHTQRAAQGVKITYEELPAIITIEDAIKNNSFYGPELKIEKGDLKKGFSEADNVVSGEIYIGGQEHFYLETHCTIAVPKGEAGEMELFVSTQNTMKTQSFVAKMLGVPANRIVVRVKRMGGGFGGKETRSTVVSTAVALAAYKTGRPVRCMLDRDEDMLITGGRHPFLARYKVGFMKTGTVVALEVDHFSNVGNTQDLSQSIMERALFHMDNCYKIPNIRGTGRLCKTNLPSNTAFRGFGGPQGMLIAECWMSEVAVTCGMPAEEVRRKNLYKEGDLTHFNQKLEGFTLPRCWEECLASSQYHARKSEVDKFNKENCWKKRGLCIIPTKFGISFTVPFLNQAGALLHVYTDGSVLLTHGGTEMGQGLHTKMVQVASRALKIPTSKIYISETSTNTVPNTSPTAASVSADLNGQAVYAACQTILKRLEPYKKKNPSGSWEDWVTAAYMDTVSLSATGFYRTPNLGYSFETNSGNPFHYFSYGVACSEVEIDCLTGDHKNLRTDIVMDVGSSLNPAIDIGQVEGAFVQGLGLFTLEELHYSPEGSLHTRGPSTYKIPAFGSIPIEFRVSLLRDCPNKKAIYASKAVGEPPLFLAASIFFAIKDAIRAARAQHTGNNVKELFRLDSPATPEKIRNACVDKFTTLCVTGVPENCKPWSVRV
VEGFR-2, sequence (P35968 20-1356): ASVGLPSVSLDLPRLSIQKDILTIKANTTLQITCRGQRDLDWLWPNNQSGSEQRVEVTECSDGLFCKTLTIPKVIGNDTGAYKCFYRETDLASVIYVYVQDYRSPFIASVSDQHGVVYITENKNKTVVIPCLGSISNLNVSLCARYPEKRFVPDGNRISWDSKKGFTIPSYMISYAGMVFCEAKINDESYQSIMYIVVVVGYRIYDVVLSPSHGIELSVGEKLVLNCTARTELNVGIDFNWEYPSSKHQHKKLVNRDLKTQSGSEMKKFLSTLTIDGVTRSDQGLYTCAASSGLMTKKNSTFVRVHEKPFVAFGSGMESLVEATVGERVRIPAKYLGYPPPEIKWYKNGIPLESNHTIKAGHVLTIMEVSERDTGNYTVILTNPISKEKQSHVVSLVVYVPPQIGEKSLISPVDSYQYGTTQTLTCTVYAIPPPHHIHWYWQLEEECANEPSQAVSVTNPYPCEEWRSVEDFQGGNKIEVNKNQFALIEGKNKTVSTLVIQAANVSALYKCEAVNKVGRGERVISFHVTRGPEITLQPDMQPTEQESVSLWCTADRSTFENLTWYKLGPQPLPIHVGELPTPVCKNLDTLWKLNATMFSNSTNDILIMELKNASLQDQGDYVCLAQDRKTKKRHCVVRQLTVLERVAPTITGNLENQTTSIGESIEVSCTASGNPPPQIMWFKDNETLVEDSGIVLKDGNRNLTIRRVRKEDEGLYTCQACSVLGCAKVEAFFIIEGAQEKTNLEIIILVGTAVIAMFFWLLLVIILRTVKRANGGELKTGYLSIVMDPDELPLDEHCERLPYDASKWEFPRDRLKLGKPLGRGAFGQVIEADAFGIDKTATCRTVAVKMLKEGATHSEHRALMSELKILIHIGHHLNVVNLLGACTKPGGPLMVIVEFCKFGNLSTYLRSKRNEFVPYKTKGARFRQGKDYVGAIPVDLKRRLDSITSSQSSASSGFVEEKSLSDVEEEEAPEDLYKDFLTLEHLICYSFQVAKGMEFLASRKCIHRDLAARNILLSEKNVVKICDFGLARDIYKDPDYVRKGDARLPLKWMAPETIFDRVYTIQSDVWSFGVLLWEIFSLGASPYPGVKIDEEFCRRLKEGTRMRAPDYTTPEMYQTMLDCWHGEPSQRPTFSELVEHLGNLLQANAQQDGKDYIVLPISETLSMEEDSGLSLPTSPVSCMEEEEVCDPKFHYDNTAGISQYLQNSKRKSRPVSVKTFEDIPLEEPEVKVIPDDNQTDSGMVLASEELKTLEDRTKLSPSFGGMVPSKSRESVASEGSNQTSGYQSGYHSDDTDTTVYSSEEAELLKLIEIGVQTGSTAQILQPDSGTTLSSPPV
CDK6/Cyclin D3, sequence (Q00534 whole entry): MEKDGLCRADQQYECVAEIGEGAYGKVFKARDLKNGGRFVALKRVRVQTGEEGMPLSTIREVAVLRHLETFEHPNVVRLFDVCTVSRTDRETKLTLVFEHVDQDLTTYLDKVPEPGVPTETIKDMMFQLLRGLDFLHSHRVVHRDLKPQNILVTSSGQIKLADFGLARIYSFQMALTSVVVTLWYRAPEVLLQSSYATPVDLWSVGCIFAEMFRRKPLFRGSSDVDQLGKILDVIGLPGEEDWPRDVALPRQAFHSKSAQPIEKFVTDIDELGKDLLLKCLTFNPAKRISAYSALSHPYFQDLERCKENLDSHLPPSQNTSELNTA
CDK6/Cyclin D3, sequence (P30281 whole entry partner): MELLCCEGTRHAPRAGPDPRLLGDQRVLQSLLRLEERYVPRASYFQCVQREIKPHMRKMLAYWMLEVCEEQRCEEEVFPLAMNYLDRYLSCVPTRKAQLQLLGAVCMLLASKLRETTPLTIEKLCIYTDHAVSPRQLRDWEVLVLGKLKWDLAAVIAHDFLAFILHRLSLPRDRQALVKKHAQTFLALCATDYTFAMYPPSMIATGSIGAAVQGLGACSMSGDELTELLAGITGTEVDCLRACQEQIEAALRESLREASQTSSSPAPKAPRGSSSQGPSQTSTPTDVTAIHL

`NC(=S)N/N=C1\C(=O)N(CCn2ncc3c(=O)[nH]cnc32)c2ccc(F)cc21` [8d, (2Z)-2-{5-Fluoro-2-oxo-1-[2-(4-oxo-1,5-dihydropyrazolo[3,4-d]pyrimidin-1-yl)ethyl]-1,2-dihydro-3H-indol-3-ylidene}hydrazine-1-carbothioamide]: the IC50 is 25.1 µM in [1] and 105 µM in experiment [2].
As for `O=C1C(=O)N(CCn2ncc3c(=O)[nH]cnc32)c2ccc(F)cc21` [6d, 5-Fluoro-1-[(2-(1,5-dihydro-4-oxopyrazolo[3,4-d]pyrimidin-1-yl)ethyl)]indole-2,3-dione], the IC50 in experiment [1] was 61.7 µM; in [3], 47.9 µM; in experiment [2], 38.9 µM.
In the case of `O=C1C(=O)N(CCn2ncc3c(=O)[nH]cnc32)c2ccccc21` [6a, 1-[2-(1,5-Dihydro-4-oxopyrazolo[3,4-d]pyrimidin-1-yl)ethyl] indole-2,3-dione], the IC50 is 151 µM in [1]; 0.309 µM in experiment [4]; 91.2 µM in experiment [3]; 58.9 µM in experiment [2]; 43.7 ± 5.51 µM in experiment [5]; 0.603 µM in experiment [6].
Regarding `COc1ccc2c(c1)C(=O)C(=O)N2CCn1ncc2c(=O)[nH]cnc21` [6c, 1-[2-(1,5-Dihydro-4-oxopyrazolo[3,4-d]pyrimidin-1-yl)ethyl]5-methoxyindole-2,3-dione], the IC50 in experiment [1] was 93.3 µM; in [3], 47.9 µM; in experiment [2] it was 30.2 µM.
In the same order, the values of `Nc1ncnc2c1ncn2CCN1C(=O)C(=O)c2cc(F)ccc21` [7d, 1-[2-(6-Amino-9H-purin-9-yl)ethyl]-2,3-dihydro-5-fluoro-1H-indole-2,3-dione] are 17.4 µM, 83.2 µM and 166 µM.
As to `Nc1ncnc2c1ncn2CCN1C(=O)C(=O)c2cc(Cl)ccc21` [7b, 1-[2-(6-Amino-9H-purin-9-yl)ethyl]-5-chloro-2,3-dihydro-1H-indole-2,3-dione], in experiment [1], the IC50 was 6.03 µM and the “Selectivity index (SI) HepG2” value is recorded as 11.89. The same compound gave an IC50 in experiment [4] of 0.513 µM. Besides, in experiment [3], the IC50 was 19.5 µM and the “Selectivity index (SI) MDA-MB-231” value was 3.64. Also, in [7], the IC50 is 11.8 µM. For the same compound, in experiment [2], the IC50 is 52.5 µM and the “Selectivity index (SI) A498” value came to 1.37. Besides, the IC50 in experiment [5] is 66.1 µM. Besides, in [8] (MV4-11, 10 μg mL^−1, p < 0.05), the “Increase in S phase relative to control” value was 1.49 fold. In addition, in experiment [8] (MV4-11, 10 μg mL^−1), the “Cell percentage SubG1” value was 6.15 ± 2.74% and 6.15 ± 2.739%; the “Cell percentage G2/M” value stood at 13.32 ± 2.763%; the “Cell percentage S” value amounted to 36.66 ± 4.326%; the “Cell percentage G0/G1” value stood at 44.36 ± 4.193%. The IC50 in experiment [6] was 1.51 µM.
In the case of `NC(=S)N/N=C1\C(=O)N(CCn2cnc3c(N)ncnc32)c2ccc(F)cc21` [9d, (2Z)-2-{5-Fluoro-2-oxo-1-[2-(6-aminopurine-9-yl)ethyl]-1,2-dihydro-3H-indol-3-ylidene}hydrazine-1-carbothioamide], the IC50 in experiment [1] was 56.2 µM.
In the case of `Nc1ncnc2c1ncn2CCN1C(=O)C(=O)c2ccccc21` [7a, 1-[2-(6-Amino-9H-purin-9-yl)ethyl]-2,3-dihydro-1H-indole-2,3-dione], the IC50 in [3] is 209 µM.
As for `NC(=S)N/N=C1\C(=O)N(CCn2ncc3c(=O)[nH]cnc32)c2ccc(Cl)cc21` [8b, (2Z)-2-{5-Chloro-2-oxo-1-[2-(4-oxo-1,5-dihydropyrazolo[3,4-d]pyrimidin-1-yl)ethyl]-1,2-dihydro-3H-indol-3-ylidene}hydrazine-1-carbothioamide], the IC50 is 13.2 µM in experiment [1]; 0.0708 µM in [4]; 53.7 µM in experiment [3]; 14.1 µM in experiment [2]; 21.9 µM in [5]; 0.0676 µM in [6]. Further, the “Selectivity index (SI) HepG2” value in experiment [1] was determined as 2.60. Also, the “Selectivity index (SI) MDA-MB-231” value in experiment [3] was 0.63. Also, the “Selectivity index (SI) A498” value in experiment [2] was 2.45.
Turning to `CC(=O)c1c(C)c2cnc(Nc3ccc(N4CCNCC4)cn3)nc2n(C2CCCC2)c1=O` [Palbociclib], in [9], the “Cell cycle arrest phase” value was “cell cycle arrest at the G1 phase”.
Regarding `Oc1ncnc2[nH]ncc12` [Allopurinol], the “Type of XO inhibition” value in experiment [10] (Lineweaver–Burk plot) is “mixed”. Also, the V max in [10] (inhibitor 0.1 μM) turned out to be 1.51; in [10] (inhibitor 1 μM) it was 1.33; in experiment [10] (inhibitor 10 μM), 0.55. Also, the values for the K m in experiment [10] (inhibitor 0.1 μM), in experiment [10] (inhibitor 1 μM) and in [10] (inhibitor 10 μM) were 50, 64 and 51, respectively.
For `CNC(=O)c1cc(Oc2ccc(NC(=O)Nc3ccc(Cl)c(C(F)(F)F)c3)cc2)ccn1` [Sorafenib, reference compound], the IC50 was 44.7 µM in [1], 81.3 µM in experiment [3] and 63.1 µM in experiment [2].
Turning to `O=C1C(=O)N(CCn2ncc3c(=O)[nH]cnc32)c2ccc(Cl)cc21` [6b, 5-Chloro-1-[2-(1,5-dihydro-4-oxopyrazolo[3,4-d]pyrimidin-1-yl)ethyl]indole-2,3-dione], in experiment [1], the IC50 was 15.1 µM and the “Selectivity index (SI) HepG2” value stood at 2.15. Also, in experiment [3], the IC50 is 13.2 µM and the “Selectivity index (SI) MDA-MB-231” value is 2.49. For the same compound, in experiment [7], the IC50 was 5.85 µM. Further, in experiment [2], the IC50 is 16.2 µM and the “Selectivity index (SI) A498” value is listed as 2.03. Further, in experiment [8] (MV4-11, 1 μg mL^−1), the “Cell percentage SubG1” value worked out at 3.48 ± 1.178%, the “Cell percentage G2/M” value amounted to 17.67 ± 1.285%, the “Cell percentage S” value came to 27.15 ± 3.651% and the “Cell percentage G0/G1” value was determined as 50.37 ± 4.619%.
As to `COc1ccc2c(c1)C(=O)C(=O)N2CCn1cnc2c(N)ncnc21` [7c, 1-[2-(6-Amino-9H-purin-9-yl)ethyl]-2,3-dihydro-5-methoxy-1H-indole-2,3-dione], the IC50 was 77.6 µM in experiment [1], 135 µM in [3] and 182 µM in [2].

The values are drawn from publication PMC12377214 (RSC Advances, 2025).
